Measured values as given in ChEMBL document CHEMBL1123648, “Synthesis, chemical reactivity, and antileukemic activity of 5-substituted 6,7-bis(hydroxymethyl)pyrrolo[1,2-c]thiazole biscarbamates and the corresponding sulfoxides and sulfones” (1987).

Columns and labels:
[1] = Percent increase in life span of test animals compared to untreated tumor-bearing control group A animals at a dose of 25 mg/kg; format: functional; details: Mus musculus
[2] = Antileukemic activity against Murine P388 lymphocytic leukemia, body weight difference of the test animals compared to control group B animals at a dose of 50 mg/kg; format: functional, Mus musculus; set-up: unit not given here
Summary of the method: (§1)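 CD2F1 mice implanted intraperitoneally with ascitic fluid carrying ca. 1×10^6 P388 cells, under the NCI protocol. Dosing was intraperitoneal, starting 24 h after inoculation, then every 24 h for five doses in total. The body weight difference of treated mice is taken against untreated controls. Toxicity day survivors are the mice alive at day five out of those tested.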

[3] = Antileukemic activity against Murine P388 lymphocytic leukemia, body weight difference of the test animals compared to control group A animals at a dose of 25 mg/kg; format: functional, Mus musculus; set-up: unit not given here; summary of the method: as §1
[4] = tested on: P388; experiment: Log cell population relative to cell population at the beginning of treatment compared to control group B at a dose of 6.25 mg/kg; format: functional, Mus musculus
[5] = Antileukemic activity against Murine P388 lymphocytic leukemia, body weight difference of the test animals compared to control group B animals at a dose of 100 mg/kg; format: functional, Mus musculus; set-up: unit not given here; summary of the method: as §1
[6] = Toxicity day survivors expressed as number of animals that survived to day five/ number of test animals under control group A at a dose of 6.25 mg/kg; 6 survived out of 6; format: functional, Mus musculus
[7] = Percent increase in life span of test animals compared to untreated tumor-bearing control group B animals at a dose of 100 mg/kg; format: functional; details: Mus musculus
[8] = Toxicity day survivors expressed as number of animals that survived to day five/ number of test animals under control group A at a dose of 100 mg/kg; 6 survived out of 6; format: functional, Mus musculus
[9] = Antileukemic activity against Murine P388 lymphocytic leukemia, body weight difference of the test animals compared to control group A animals at a dose of 6.25 mg/kg; format: functional, Mus musculus; summary of the method: as §1
[10] = Antileukemic activity against Murine P388 lymphocytic leukemia, body weight difference of the test animals compared to control group A animals at a dose of 50 mg/kg; format: functional, Mus musculus; set-up: unit not given here; summary of the method: as §1
[11] = Percent increase in life span of test animals compared to untreated tumor-bearing control group B animals at a dose of 6.25 mg/kg; format: functional; details: Mus musculus
[12] = Percent increase in life span of test animals compared to untreated tumor-bearing control group A animals at a dose of 12.5 mg/kg; format: functional; details: Mus musculus
[13] = Antileukemic activity against Murine P388 lymphocytic leukemia, body weight difference of the test animals compared to control group C animals at a dose of 6.25 mg/kg; format: functional, Mus musculus; summary of the method: as §1
[14] = Percent increase in life span of test animals compared to untreated tumor-bearing control group B animals at a dose of 25 mg/kg; format: functional; details: Mus musculus
[15] = Percent increase in life span of test animals compared to untreated tumor-bearing control group B animals at a dose of 12.5 mg/kg; format: functional; details: Mus musculus
[16] = Percent increase in life span of test animals compared to untreated tumor-bearing control group A animals at a dose of 50 mg/kg; format: functional; details: Mus musculus
[17] = tested on: P388; experiment: Log cell population relative to cell population at the beginning of treatment compared to control group C at a dose of 25 mg/kg; format: functional, Mus musculus

## CC(C)NC(=O)OCc1c(COC(=O)NC(C)C)c(-c2ccc(Cl)c(Cl)c2)n2c1CCC2
[1]
  ILS at 25 mg/kg: 75%
[2]
  BWD: -3.1
[3]
  BWD: -1.7
[4]
  KE: 0.69
[5]
  BWD: -4.6
[6]
  TDS: 6
[7]
  ILS at 100 mg/kg: -14%
[8]
  TDS: 6
[9]
  BWD: 0
[10]
  BWD: -2.6
[11]
  ILS at 6.25 mg/kg: 41%
[12]
  ILS at 12.5 mg/kg: 56%
[13]
  BWD: -1.1
[14]
  ILS at 25 mg/kg: 66%
[15]
  ILS at 12.5 mg/kg: 45%
[16]
  ILS at 50 mg/kg: 97%
[17]
  KE: 1.85
